The test system of assay [1] is Pseudomonas aeruginosa. The assay is described as follows: Antibiofilm activity against Pseudomonas aeruginosa clinical isolate 53 assessed as inhibition of biofilm formation at 1.56 uM incubated for 24 hrs by crystal violet staining based microtiter plate method. The class given is functional, organism-based. The essentials:
(§1)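 Washed overnight cultures in BM2 medium at 1 × 10^6 CFU/mL with 2-fold serial peptide dilutions in a U-bottom 96-well plate. Incubated 24 h at 37 °C without agitation. Unattached cells washed off, then 0.1% crystal violet stain read at 590 nm. No-bacteria blanks. Biomass expressed as % of untreated biofilm. At least three biological repeats.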

The subject of assay [2] is Pseudomonas aeruginosa. The experiment in a line: Antibiofilm activity against Pseudomonas aeruginosa clinical isolate 72 assessed as inhibition of biofilm formation at 1.56 uM incubated for 24 hrs by crystal violet staining based microtiter plate method. The class given is functional, organism-based. In outline: as §1
The subject of assay [3] is Pseudomonas aeruginosa. The assay is described as follows: Antibiofilm activity against Pseudomonas aeruginosa clinical isolate 995 assessed as inhibition of biofilm formation at 1.56 uM incubated for 24 hrs by crystal violet staining based microtiter plate method. The class given is functional, organism-based. In outline:
as §1

Assay [4] relates to Pseudomonas aeruginosa. The experiment in a line: Induction of biofilm degradation of Pseudomonas aeruginosa clinical isolate 59 at 1.56 uM incubated for 1 hr by crystal violet staining analysis. The class given is functional. In outline: (§2)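 Bacteria at 1 × 10^6 CFU/mL in BM2 grown static at 37 °C for 24 h to form biofilm. Wells rinsed of unattached cells, then exposed for 1 h to serial peptide dilutions (1.56–50 μM). Washed, stained with 0.1% crystal violet, A590 read. Biomass given as % of untreated biofilm; no-bacteria wells as blanks. At least three biological repeats.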

Assay [5] has as its system Pseudomonas aeruginosa. The assay is described as follows: Antibiofilm activity against Pseudomonas aeruginosa clinical isolate 24 in artificial sputum medium at 100 uM incubated for 24 hrs by resazurin staining based microtiter plate method. The class given is functional, organism-based. In outline:
(§3)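 Washed overnight culture set to OD ~0.05 in BM2, diluted 1:100 into artificial sputum medium (pH 6.9) in 24-well plates. Grown 3 days aerobically at 37 °C with agitation. Peptides (12.5–100 μM) added for 24 h with agitation. Biofilm disrupted by cellulase for 1 h at 37 °C. Resazurin 0.02% for 1–2 h, fluorescence ex 530/em 590 nm; viability as % of untreated wells.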
In general terms: The colour change of resazurin is a common sign of viable cells or microbes.

Assay [6] has as its system Pseudomonas aeruginosa. The assay is described as follows: Antibiofilm activity against Pseudomonas aeruginosa clinical isolate 46 in artificial sputum medium at 50 uM incubated for 24 hrs by resazurin staining based microtiter plate method. The class given is functional, organism-based. In outline: as §3
The test system of assay [7] is Pseudomonas aeruginosa. The assay is described as follows: Antibiofilm activity against Pseudomonas aeruginosa clinical isolate 24 in artificial sputum medium at 25 uM incubated for 24 hrs by resazurin staining based microtiter plate method relative to control. The class given is functional. The essentials:
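Overnight cultures were washed, resuspended in BM2 to OD ~0.05, and diluted 1:100 into artificial sputum medium (pH 6.9). Biofilms grew 3 days at 37 °C with aerobic agitation in 24-well plates. Peptides (12.5–100 μM) were then added for 24 h with agitation. Biofilm was disrupted with cellulase for 1 h at 37 °C. Resazurin (0.02%) was added for 1–2 h, fluorescence read at ex 530/em 590 nm, and viability expressed as % of untreated wells.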

Assay [8] concerns Pseudomonas aeruginosa. The assay is described as follows: Antibiofilm activity against Pseudomonas aeruginosa clinical isolate 59 assessed as inhibition of biofilm formation at MIC incubated for 24 hrs by crystal violet staining based microtiter plate method. The class given is functional. In outline:
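In BM2, bacteria at 1 × 10^6 CFU/mL were incubated with 2-fold serial peptide dilutions for 24 h at 37 °C without agitation. Unattached cells were washed off, and the remaining biofilm was stained with 0.1% crystal violet and read at OD590. Blanks had no bacteria. Biomass is given as % of untreated biofilm; at least three biological repeats.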

Assay [9] concerns Pseudomonas aeruginosa. The experiment in a line: Induction of biofilm degradation of Pseudomonas aeruginosa clinical isolate 52 at sub MIC concentration incubated for 1 hr by crystal violet staining analysis. The class given is functional. The essentials: as §2
Assay [10] relates to Pseudomonas aeruginosa. The experiment in a line: Induction of biofilm degradation of Pseudomonas aeruginosa clinical isolate 238 at sub MIC concentration incubated for 1 hr by crystal violet staining analysis. The class given is functional. In outline: as §2
In assay [11] the test system is Pseudomonas aeruginosa. The experiment in a line: Induction of biofilm degradation of Pseudomonas aeruginosa clinical isolate 629 at sub MIC concentration incubated for 1 hr by crystal violet staining analysis. The class given is functional. In outline: as §2

The source made the active and inactive calls. The calls are words filed in the database; no cut-off is given here.

As to `CC(C)C[C@H](NC(=O)[C@H](CC(C)C)NC(=O)[C@H](CCCCN)NC(=O)[C@H](CC(C)C)NC(=O)[C@H](CC(C)C)NC(=O)[C@H](CCCCN)NC(=O)[C@H](CCCCN)NC(=O)[C@H](CC(C)C)NC(=O)[C@H](CC(C)C)NC(=O)[C@H](CCCCN)NC(=O)[C@H](CCCCN)NC(=O)[C@H](CC(C)C)NC(=O)[C@H](CC(C)C)NC(=O)[C@H](CCCCN)NC(=O)[C@@H](N)CC(C)C)C(N)=O`, the inhibition entry in [1], in [2] and in [3] was “Active” each time. In addition, the outcome in assay [4], in assay [5] and in [6] was Active. This compound returned an Activity in assay [7] of 41.24%.

As to `CC[C@H](C)[C@H](NC(=O)[C@H](CCCCN)NC(=O)[C@H](CCC(=O)O)NC(=O)[C@H](CCCCN)NC(=O)[C@H](CO)NC(=O)[C@H](CCCCN)NC(=O)[C@H](CCCNC(=N)N)NC(=O)[C@H](Cc1ccccc1)NC(=O)[C@H](Cc1ccccc1)NC(=O)[C@H](CC(=O)O)NC(=O)CNC(=O)[C@H](CC(C)C)NC(=O)[C@@H](N)CC(C)C)C(=O)NCC(=O)N[C@@H](CCCCN)C(=O)N[C@@H](CCC(=O)O)C(=O)N[C@@H](Cc1ccccc1)C(=O)N[C@@H](CCCCN)C(=O)N[C@@H](CCCNC(=N)N)C(=O)N[C@H](C(=O)N[C@H](C(=O)N[C@@H](CCC(N)=O)C(=O)N[C@@H](CCCNC(=N)N)C(=O)N[C@H](C(=O)N[C@@H](CCCCN)C(=O)N[C@@H](CC(=O)O)C(=O)N[C@@H](Cc1ccccc1)C(=O)N[C@@H](CC(C)C)C(=O)N[C@@H](CCCNC(=N)N)C(=O)N[C@@H](CC(N)=O)C(=O)N[C@@H](CC(C)C)C(=O)N[C@H](C(=O)N1CCC[C@H]1C(=O)N[C@@H](CCCNC(=N)N)C(=O)N[C@H](C(=O)N[C@@H](CCC(=O)O)C(=O)N[C@@H](CO)C(N)=O)[C@@H](C)O)C(C)C)[C@@H](C)CC)C(C)C)[C@@H](C)CC`, in [8], the “inhibition (INH)” value worked out at 30%.

With `CC(C)C[C@H](NC(=O)[C@H](CC(C)C)NC(=O)[C@H](CC(C)C)NC(=O)[C@H](CC(C)C)NC(=O)[C@H](CC(C)C)NC(=O)[C@H](CC(C)C)NC(=O)[C@H](CC(C)C)NC(=O)[C@H](CC(C)C)NC(=O)[C@H](CC(C)C)NC(=O)[C@H](CCCCN)NC(=O)[C@H](CCCCN)NC(=O)[C@@H](N)CCCCN)C(=O)N[C@@H](CCCCN)C(=O)N[C@@H](CCCCN)C(=O)N[C@@H](CCCCN)C(N)=O`, the outcome in [9], in assay [10] and in assay [11] was Active.

Source of the values: ChEMBL document CHEMBL5143722, “Antimicrobial Peptides against Multidrug-Resistant Pseudomonas aeruginosa Biofilm from Cystic Fibrosis Patients” (J Med Chem, 2022).
